Assay [1] can be described thus: reducers of endogenous Her2 protein level, primary screen, SKBR3 breast tumor cells, AlphaScreen, ATP viability (AID 461;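 active means Her2 level under about 52% in both replicate screens, with viability over 70% of control, limit read from the data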;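 on Her2 level: lower value means less Her2 protein in the cells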;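 on viability: percent of carrier control wells set as 100% viability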). As to conditions: 18-24 h, measured here: SKBR3 viability, ATP luminescence, at 10 µM.
Assay [2] concerns the target Receptor tyrosine-protein kinase erbB-2 (Homo sapiens) (UniProt P04626). The description is as above. As to conditions: 18-24 h, at 10 µM, stronger effect = lower value.
A short description of assay [3]: SK-BR-3 cell growth inhibitors, pilot screen, 24 h, human (AID 572;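 active means viability at or below 10% of carrier control in both of two separate runs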;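 further: compound exposure lasted between 18 and 24 h rather than exactly 24 h; 100% = carrier-treated control wells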). The conditions noted are these: SK-BR-3 viability, CellTiter-Glo luminescence, at 10 µM, stronger effect = lower value.
A short description of assay [4]: HUVEC growth inhibition – cell-based, human, primary screen (AID 575;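 active means viability at or below 30% in both replicate assays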;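 further: 100% = median of untreated cell wells with 0.1% DMSO on each plate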). The conditions noted are these: HUVEC proliferation, CellTiter-Glo luminescence, 72 h; at 10 µM; stronger effect = lower value. A digest of the protocol: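 Test system: primary human umbilical vein endothelial cells; medium: endothelial basal medium with 2% FBS plus growth supplements; dosing: 10 µM compound only; times: 72 h treatment at 37 °C; signal: CTG luminescence; read-out: % viability relative to median vehicle-well signal on each plate; control set: vehicle and MePR control wells; plate: 384-well, collagen-coated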

Assay [5] can be described thus: growth inhibitors of H69AR lung tumor, primary screen, human, duplicate replicates (AID 580;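 active means viability at or under a set limit in both replicates, limit being median viability minus 3 SD, cut at about 48% in these data, passing the limit was not always enough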;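 further: 100% = mean luminescence of untreated wells and 0% = no signal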). The conditions noted are these: H69AR lung tumor cells viability, ATP luminescence, 72 h; at 10 µM; stronger effect = lower value.
Assay [6] can be described thus: reversal of MRP1-mediated doxorubicin resistance, pilot screen, H69AR cells, doxorubicin co-treatment (AID 601). The conditions noted are these: CellTiter-Glo, 72 h, at 10 µM; for differential viability (reversal): stronger effect = higher value.
Assay [7] is described as follows: 384-well plate pilot, post-Golgi transport modulator project, inhibition of yeast transport mutant growth (AID 636; in the data active means inhibition above about 31%). The conditions noted are these: absorbance 615 nm, about 18 h, stronger effect = higher value.
Assay [8] in a line: growth suppression of yeast trafficking mutant, preliminary HTS, modulators of trafficking downstream of Golgi apparatus project, 1536-format plate, OD 615 nm (AID 637; in the data active means inhibition above about 30%). The conditions noted are these: yeast transport mutant growth, absorbance 615 nm, 18 h; stronger effect = higher value.
The mark [9] stands for this setting: H69AR cells + 2 uM doxorubicin, measured here: viability with 2 uM doxorubicin, stronger effect = lower value.
Setting [10] is: H69AR cells, compound alone cytotoxicity.

The values below come from PubChem BioAssay.

Calls of active or inactive are those of the source.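 How the source made its calls, unless noted: active means viability loss from added drug above about 55%, and viability with drug at most 40%, in both replicates (limit read from the data, passing the limit was not always enough); inconclusive means both conditions met in only one replicate; inactive means neither replicate meets both conditions.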

Sequence of Receptor tyrosine-protein kinase erbB-2 (Homo sapiens) (P04626 whole entry, looked up): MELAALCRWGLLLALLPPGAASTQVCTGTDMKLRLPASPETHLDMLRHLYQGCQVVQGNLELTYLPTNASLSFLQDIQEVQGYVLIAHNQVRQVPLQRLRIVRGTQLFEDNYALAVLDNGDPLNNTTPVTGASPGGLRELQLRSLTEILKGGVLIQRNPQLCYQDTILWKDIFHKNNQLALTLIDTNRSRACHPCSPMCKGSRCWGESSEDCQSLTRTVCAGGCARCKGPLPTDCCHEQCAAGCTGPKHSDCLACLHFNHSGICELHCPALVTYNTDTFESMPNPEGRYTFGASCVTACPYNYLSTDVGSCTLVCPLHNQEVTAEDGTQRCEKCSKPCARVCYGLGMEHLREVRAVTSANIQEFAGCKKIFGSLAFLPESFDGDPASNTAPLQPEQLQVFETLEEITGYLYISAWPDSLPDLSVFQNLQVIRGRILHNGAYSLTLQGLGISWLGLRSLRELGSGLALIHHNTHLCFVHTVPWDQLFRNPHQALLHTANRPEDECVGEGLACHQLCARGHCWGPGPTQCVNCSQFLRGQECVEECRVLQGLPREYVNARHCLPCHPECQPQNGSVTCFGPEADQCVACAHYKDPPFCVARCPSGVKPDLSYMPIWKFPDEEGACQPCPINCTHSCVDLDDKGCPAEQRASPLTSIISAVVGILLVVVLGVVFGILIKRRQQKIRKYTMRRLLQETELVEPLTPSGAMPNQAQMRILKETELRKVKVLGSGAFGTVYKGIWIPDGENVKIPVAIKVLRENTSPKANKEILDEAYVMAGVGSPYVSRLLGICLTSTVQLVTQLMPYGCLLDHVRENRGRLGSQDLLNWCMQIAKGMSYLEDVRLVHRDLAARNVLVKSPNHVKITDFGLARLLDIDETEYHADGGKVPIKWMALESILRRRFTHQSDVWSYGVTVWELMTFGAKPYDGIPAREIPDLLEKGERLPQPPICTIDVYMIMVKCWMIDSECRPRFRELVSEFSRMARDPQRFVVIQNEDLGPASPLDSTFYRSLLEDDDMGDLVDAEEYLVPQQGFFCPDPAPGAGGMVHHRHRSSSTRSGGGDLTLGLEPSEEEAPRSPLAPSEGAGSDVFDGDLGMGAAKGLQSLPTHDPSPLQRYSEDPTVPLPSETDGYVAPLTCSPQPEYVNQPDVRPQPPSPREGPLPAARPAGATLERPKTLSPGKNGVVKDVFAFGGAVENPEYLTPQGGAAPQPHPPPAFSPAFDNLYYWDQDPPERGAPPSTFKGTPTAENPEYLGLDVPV

For the molecule `Cc1n[nH]c(C)c1S(=O)(=O)Nc1ccc2c(c1)OCCO2`, the viability in assay [1] was 93%; in assay [3], 93% (inactive); in assay [4], 104% (inactive); in assay [5], 104% (inactive); in assay [6] (setting [9]), 89.3%; in assay [6] (setting [10]), 104%. In addition, in assay [2], the Her2 level is 98.5% (inactive). The differential viability (reversal) in assay [6] (H69AR cells + 2 uM doxorubicin) was 14.9% (inactive). The inhibition is -3.42% (inactive) in assay [7] and -4.29% (inactive) in assay [8].

As to `O=c1c2[nH]c3cccc(Cl)c3c2ncn1CCN1CCCCC1`, the viability in assay [1] was 103%; in assay [3], 103% (inactive); in assay [4] it was 101% (inactive); in assay [5] it was 92.6% (inactive); in assay [6] (setting [9]) it was 88.6%; in assay [6] (setting [10]), 92.6%. In assay [2], the Her2 level is 83.5% (inactive). For the same molecule, the differential viability (reversal) in assay [6] (H69AR cells + 2 uM doxorubicin) was 4.01% (inactive). Further, the inhibition in assay [7] was -4.13% (inactive); in assay [8] it was 0.49% (inactive).

Consider `CCC(=O)N/C(N)=N/c1nc(C)c2cc(OC)ccc2n1`, for which the viability was 131% in assay [1]; 131% (inactive) in assay [3]; 59.5% (inactive) in assay [4]; 80.7% (inactive) in assay [5]; 89.3% in assay [6] (setting [9]); 80.7% in assay [6] (setting [10]). Further, in assay [2], the Her2 level is 67.5% (inactive). In assay [6] (H69AR cells + 2 uM doxorubicin), the differential viability (reversal) is -8.64% (inactive). Moreover, the inhibition in assay [7] is -0.13% (inactive); in assay [8] it was -5.74% (inactive).

Consider `CC(=O)c1cccc(NC(=O)NCc2ccccn2)c1`, for which the viability in assay [1] is 91%; in assay [3], 91% (inactive); in assay [4], 92% (inactive); in assay [5], 97.6% (inactive); in assay [6] (setting [9]) it was 91.5%; in assay [6] (setting [10]) it was 97.6%. The Her2 level in assay [2] was 87% (inactive). Besides, in assay [6] (H69AR cells + 2 uM doxorubicin), the differential viability (reversal) was 6.09% (inactive). The values for the inhibition in assay [7] and in assay [8] were -4.47% (inactive) and -4.17% (inactive), respectively.

Take `CC(C)CCNC(=O)NC(=O)CSc1nnc(-c2ccccc2Br)o1`: the viability is 95% in assay [1]; 95% (inactive) in assay [3]; 85.8% (inactive) in assay [4]; 104% (inactive) in assay [5]; 101% in assay [6] (setting [9]); 104% in assay [6] (setting [10]). Moreover, in assay [2], the Her2 level was 95.5% (inactive). In addition, the differential viability (reversal) in assay [6] (H69AR cells + 2 uM doxorubicin) was 2.91% (inactive). Further, the inhibition in assay [7] was -4.74% (inactive); in assay [8], 0% (inactive).

In the case of `O=C(NCc1cccs1)C1CC(c2ccccc2O)=NO1` (stereo not given), the viability in assay [1] is 74%; in assay [3] it was 74% (inactive); in assay [4], 63.4% (inactive); in assay [5], 104% (inactive); in assay [6] (setting [9]), 87.3%; in assay [6] (setting [10]), 104%. Besides, in assay [2], the Her2 level is 78.5% (inactive). The differential viability (reversal) in assay [6] (H69AR cells + 2 uM doxorubicin) is 16.5% (inactive). Moreover, the inhibition in assay [7] is -3.73% (inactive); in assay [8], -0.33% (inactive).

With `CC1CCN(C(=S)c2ccccc2O)CC1`, the viability in assay [1] is 116%; in assay [3], 116% (inactive); in assay [4], 92.8% (inactive); in assay [5] it was 89% (inactive); in assay [6] (setting [9]), 89.9%; in assay [6] (setting [10]) it was 89%. Besides, the Her2 level in assay [2] is 105% (inactive). Moreover, the differential viability (reversal) in assay [6] (H69AR cells + 2 uM doxorubicin) is -0.9% (inactive). Moreover, the inhibition in assay [7] is -5.2% (inactive); in assay [8], -6.29% (inactive).

Take `Cc1ccc(S(=O)(=O)N2CCN(C(=O)CSc3nnnn3C)C2)cc1`: the viability is 110% in assay [1]; 110% (inactive) in assay [3]; 85.3% (inactive) in assay [4]; 102% (inactive) in assay [5]; 101% in assay [6] (setting [9]); 102% in assay [6] (setting [10]). Besides, the Her2 level in assay [2] is 104% (inactive). Also, the differential viability (reversal) in assay [6] (H69AR cells + 2 uM doxorubicin) is 1.78% (inactive). The inhibition is -0.66% (inactive) in assay [7] and 0.17% (inactive) in assay [8].

Consider `c1ccc2c(c1)nc(-c1ccncc1)n1nnnc21`, for which the viability in assay [1] is 96.5%; in assay [3] it was 96.5% (inactive); in assay [4] it was 93.5% (inactive); in assay [5], 93.2% (inactive); in assay [6] (setting [9]), 84.4%; in assay [6] (setting [10]), 93.2%. The Her2 level in assay [2] was 99.5% (inactive). Besides, the differential viability (reversal) in assay [6] (H69AR cells + 2 uM doxorubicin) is 8.75% (inactive). Besides, the inhibition in assay [7] was -6% (inactive); in assay [8] it was -0.16% (inactive).

On to `CCCCn1c(SCC(=O)NCc2ccccc2)nc2ccc(N3CCOCC3)cc2c1=O`, for which the viability in assay [1] is 80%; in assay [3] it was 80% (inactive); in assay [4] it was 98.1% (inactive); in assay [5] it was 74% (inactive); in assay [6] (setting [9]) it was 79.8%; in assay [6] (setting [10]), 74%. In assay [2], the Her2 level was 89.5% (inactive). In assay [6] (H69AR cells + 2 uM doxorubicin), the differential viability (reversal) is -5.76% (inactive). The inhibition is -1.22% (inactive) in assay [7] and 1.8% (inactive) in assay [8].

Consider `NC(=O)C1(N2CCCCC2)CCN(CC(=O)Nc2cc(Cl)ccc2Cl)CC1`, for which the viability in assay [1] is 105%; in assay [3] it was 105% (inactive); in assay [4], 81.6% (inactive); in assay [5], 91.8% (inactive); in assay [6] (setting [9]), 103%; in assay [6] (setting [10]), 91.8%. In addition, the Her2 level in assay [2] was 91.5% (inactive). Moreover, the differential viability (reversal) in assay [6] (H69AR cells + 2 uM doxorubicin) was -11.5% (inactive). For the same molecule, the inhibition was -1.6% (inactive) in assay [7] and 2.79% (inactive) in assay [8].

`O=C1c2ccccc2C(=O)N1CCCn1nnc(-c2ccc(N3CCOCC3)cc2)n1`: the viability in assay [1] is 110%; in assay [3], 110% (inactive); in assay [4], 103% (inactive); in assay [5], 95.9% (inactive); in assay [6] (setting [9]), 95.1%; in assay [6] (setting [10]), 95.9%. For the same molecule, the Her2 level in assay [2] is 90.5% (inactive). Besides, the differential viability (reversal) in assay [6] (H69AR cells + 2 uM doxorubicin) was 0.795% (inactive). Further, the inhibition in assay [7] is -4.53% (inactive); in assay [8] it was -4.43% (inactive).

As for `CC(=O)Nc1ccn(-c2ccccc2)n1`, the viability in assay [1] is 83%; in assay [3], 83% (inactive); in assay [4], 97.9% (inactive); in assay [5] it was 93.6% (inactive); in assay [6] (setting [9]) it was 97.6%; in assay [6] (setting [10]), 93.6%. In addition, the Her2 level in assay [2] was 105% (inactive). The differential viability (reversal) in assay [6] (H69AR cells + 2 uM doxorubicin) is -4.04% (inactive). Further, the figures for the inhibition in assay [7] and in assay [8] were 0% (inactive) and -6.77% (inactive), respectively.

Consider `CCOc1ccc2oc(-c3ccccc3)c(C(=O)N3CCN(CCO)CC3)c2c1`, for which the viability in assay [1] was 97.5%; in assay [3] it was 97.5% (inactive); in assay [4], 74.3% (inactive); in assay [5], 72.9% (inactive); in assay [6] (setting [9]), 69.6%; in assay [6] (setting [10]), 72.9%. Also, the Her2 level in assay [2] was 83% (inactive). The differential viability (reversal) in assay [6] (H69AR cells + 2 uM doxorubicin) is 3.36% (inactive). Also, the inhibition is -4.42% (inactive) in assay [7] and 0% (inactive) in assay [8].
